A selection: hits, their analogues and other compounds. The true share with any hit is near 2.2%.
PMI act – activators of human PMI, primary screen, biochemical, fluorescence intensity, near-Km mannose 6-phosphate. Mannose-6-phosphate isomerase (Homo sapiens), P34949. purified human PMI, coupled resazurin fluorescence, 20 min; hits give high values; 1 = vehicle control, 0 substrate-free wells. activation factor at 20 µM. 190,000 compounds, 0.005% hits. AID 1214, 2008;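 active = activation factor of 2 or more at 20 µM, relative to plate controls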
Target sequence (P34949 whole entry, looked up): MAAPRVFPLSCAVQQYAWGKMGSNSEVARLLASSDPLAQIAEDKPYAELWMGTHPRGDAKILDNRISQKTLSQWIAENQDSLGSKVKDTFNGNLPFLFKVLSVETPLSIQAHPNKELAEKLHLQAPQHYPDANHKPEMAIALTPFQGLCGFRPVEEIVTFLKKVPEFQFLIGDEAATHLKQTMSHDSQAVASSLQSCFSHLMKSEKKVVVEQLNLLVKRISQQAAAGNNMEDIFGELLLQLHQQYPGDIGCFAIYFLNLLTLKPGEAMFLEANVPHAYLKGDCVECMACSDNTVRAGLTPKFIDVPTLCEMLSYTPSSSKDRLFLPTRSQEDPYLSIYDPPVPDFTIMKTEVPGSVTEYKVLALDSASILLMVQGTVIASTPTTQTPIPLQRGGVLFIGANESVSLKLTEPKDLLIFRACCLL
G6PDH counter – L. mesenteroides G6PDH inhibitors, counter-screen for G6PDH-coupled screening assays, biochemical, Leuconostoc mesenteroides enzyme. inhibition, % at 5 µM. Purified L. mesenteroides G6PDH, diaphorase/resazurin coupled fluorescence, 45 min. 200,000 compounds, 0.12% hits. AID 1020, 2008; in the data active = inhibition above about 50%
ROMK mod – ROMK potassium channel modulators, primary screen, cell-based, thallium flux, MLSMR library; ATP-sensitive inward rectifier potassium channel 1 (Homo sapiens), P48048; Tet-inducible ROMK, thallium flux fluorescence; actives lie on both sides; B-score at 10 µM; 130,000 compounds, 2% hits;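 active = signal ratio slope over the read window, or its plate-corrected B-score, at least 3 SD from the plate mean, either direction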;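 also: B-score of the F/F0 ratio slope over 7 to 12 s after thallium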
PMI act satM6P – human PMI activators, high substrate, primary screen, biochemical, fluorescence intensity, near-saturating mannose 6-phosphate | coupled PMI enzyme assay, resazurin fluorescence, 20 min; hits give high values; 1 = untreated enzyme, 0 = substrate-free blank | AID 1216, 2008 | Mannose-6-phosphate isomerase (Homo sapiens), P34949 | 190,000 compounds, 0.34% hits | activation factor at 20 µM;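 active = activation factor of 2 or more at 20 µM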
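Test system: human phosphomannose isomerase with PGI, G6PDH, diaphorase coupling enzymes / Doses: 20 µM compound, 1% DMSO / Times: enzyme reaction with compound 20 min at room temperature / Measured by: Diaphorase-driven resazurin-to-resorufin fluorescence, excitation 544, emission 590 nm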
Diaph act CS – compounds boosting diaphorase resazurin reduction – biochemical, uHTS, resorufin fluorescence, counter-screen for diaphorase-coupled primary assays, primary screen | activation factor at 20 µM | Diaphorase/resazurin coupled assay, 16 min; hits give high values; 1 = vehicle wells, 0 = NADH-free wells | AID 1229, 2008 | 190,000 compounds, 0.005% hits;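 active = diaphorase activity raised at least twofold by the compound at 20 µM; inactive = activation factor below 2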
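Material: Purified diaphorase enzyme from Clostridium kluyveri | Buffer or medium: 50 mM HEPES pH 7.4 with 4.542 mM MgCl2, 0.005% Tween 20 | Times: 16 min enzyme reaction, ambient temperature | Signal: Red resorufin fluorescence at 544/590 nm excitation/emission | Measure: Increased resorufin signal from activators or reducing compounds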
Diaphorase inh – diaphorase inhibitors and chemical oxidizers, primary screen, counter-screen for diaphorase-coupled primary assays, biochemical, uHTS, resorufin fluorescence; diaphorase resazurin-to-resorufin fluorescence, NADH, 16 min; bacterial (C. kluyveri) enzyme, not human; inhibition, % at 20 µM; 190,000 compounds, 0.69% hits;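 active = primary screen inhibition at 20 µM above a set limit, cut at about 50% in these data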
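Assay system: diaphorase enzyme from Clostridium kluyveri. Quantity: enzyme working solution with 0.14 U/mL diaphorase. Schedule: reaction incubation of 16 min at room temperature. Technique: resorufin fluorescence, excitation 544 nm, emission 590 nm. Controls: No-NADH positive control and DMSO neutral control.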
Each line names hits and unclear results; the compound was inactive in the other large screens.

Clc1ccc(N/N=C/c2cccnc2)cc1	PMI act satM6P 2.4 (no result: ROMK mod)
CCC1C/C(=C\c2cccnc2)C(=O)/C(=C/c2cccnc2)C1 (centres undefined)	ROMK mod -4.3
CCn1c(O)c(N=NC2=NC(=O)CS2)c2ccccc21	Diaphorase inh 65 (no result: ROMK mod)
O=C(Nc1ccc2nc(-c3ccccn3)c(-c3ccccn3)nc2c1)N1CCOCC1	Diaphorase inh 58 (no result: ROMK mod)
O=C(CCN1C(=O)c2ccccc2C1=O)N(CCO)Cc1ccccc1	none (no result: ROMK mod)
CCN(CC)CCn1c2ccccc2c2nc3ccc([N+](=O)[O-])cc3cc21	none (no result: PMI act, G6PDH counter, PMI act satM6P, Diaph act CS, Diaphorase inh)
O=C(O)c1ccccc1-c1ccc(/C=c2\sc3nc4cc(Br)cnc4n3c2=O)o1	Diaphorase inh 56
COCCOC(=O)C1=C(C)NC2(O)c3ccccc3C(=O)C12O (centres undefined)	Diaphorase inh 74
CC(=O)Nc1ccc(S(=O)(=O)Nc2ccc(C)c([N+](=O)[O-])c2)cc1	none
CSc1nncc(/C(C)=N\Nc2ccccc2)n1	none (no result: ROMK mod)
CCn1cc2c(c1-c1cccc(C)c1)c(=O)n(C)c(=O)n2C	PMI act satM6P 2.1 (no result: ROMK mod)
COC(=O)CN1C(C)=Nc2ccc(C)cc2C1c1ccccc1 (centres undefined)	none
Cn1nc(NC(=O)CC(C)(C)CC(=O)O)c2ccccc21	none (no result: PMI act, G6PDH counter, PMI act satM6P, Diaph act CS, Diaphorase inh)
COc1ccc2nc(C)cc(C(=O)O)c2c1	none (no result: ROMK mod)
CC(C)(C)c1ccc(/C=N/Nc2cccc(C(=O)O)c2)cc1	PMI act satM6P 2
Fc1cccc(Nc2nc(Cl)nc(Cl)n2)c1	PMI act satM6P 2.2
CC(C)C(=O)N1CCc2cc(-c3csc(N)n3)ccc21	PMI act satM6P 2.1
CCOc1ccc2[nH]c(=O)c(CN(Cc3ccco3)Cc3nnnn3Cc3ccccc3)cc2c1	none (no result: ROMK mod)
COc1cc(/C=C2\SC(=O)NC2=O)ccc1Oc1ccc([N+](=O)[O-])cc1[N+](=O)[O-]	Diaphorase inh 59
N#C/C(=N\Nc1ccc(S(=O)(=O)N2CCc3ccccc32)cc1)C(N)=S	Diaphorase inh 56
COc1ccc(OC)c(-c2csc(NC(=O)Cc3cccs3)n2)c1	none
Cc1ccc(-n2c(CNC(=O)c3cccs3)nnc2SCC(=O)NO)cc1	none
C/C(=N\Nc1ccc(C(F)(F)F)cn1)c1ccncc1	none
CCOC(=O)Cc1csc(NS(=O)(=O)c2ccc(SC)cc2)n1	none
CC/C(=N/Nc1ccccc1C)c1cnnc(SC)n1	PMI act satM6P 2.3
Cc1ccc(CNc2ccc(O)cc2)cc1	Diaphorase inh 53
CCCOc1ccc(C(=O)NCC(c2ccco2)N(C)C)cc1OC (centres undefined)	none
O=C(CN1C(=O)CSc2cc(S(=O)(=O)N3CCCCCC3)ccc21)NCCc1ccccc1	ROMK mod -5.5
Cc1cccc2sc(NNC(=O)c3ccc(S(=O)(=O)N4CCCC(C)C4)cc3)nc12 (centres undefined)	none
NC(=O)NC(=O)COC(=O)c1ccc(OC(F)F)cc1	none
Nn1cnnc1N/N=C/c1cc(Br)cc(Br)c1O	Diaphorase inh 50 (no result: ROMK mod)
COC(=O)C1=C(C)NC2=C(C(=O)CC(C)(C)C2)C1c1cnn(C)c1C (centres undefined)	none
O=C(Nc1ccc2nc(-c3ccco3)c(-c3ccco3)nc2c1)N1CCCCCC1	Diaphorase inh 94 (no result: ROMK mod)
O=C(CCCCCn1c(=S)[nH]c2ccc(N3CCOCC3)cc2c1=O)NCc1cccc(Cl)c1	none
O=C(Nc1ccc(C(=O)OC[C@@H]2CCCN3CCCC[C@H]23)cc1)c1cccc(Br)c1	none
c1ccc(N2CCN(c3nc4ccccc4[nH]3)CC2)nc1	Diaphorase inh 67
Cc1ccc(NC(=S)Nc2cccc3cnccc23)c(C)c1	Diaphorase inh 59
CC(C)c1nc2sc3c(NCc4ccco4)ncnc3c2c2c1COC(C)(C)C2	Diaphorase inh 104
CN(C)CCNC(=O)c1cc2sc3ccccc3c2s1	none
COc1cc(C2CC(=O)NC3=C2C(=O)CC(C)(C)C3)cc(OC)c1O (centres undefined)	G6PDH counter 50
Cc1nnc(NC(=O)c2ccccc2NC(=O)c2ccccc2)s1	none (no result: PMI act, G6PDH counter, PMI act satM6P, Diaph act CS, Diaphorase inh)
CNC[C@H](O)c1ccc(O)c(O)c1	G6PDH counter 64, Diaphorase inh 59 (no result: ROMK mod)
CCN(CC)C(=O)C1CCN(Cc2cccc(OCc3ccccc3)c2)CC1	ROMK mod -3.1
Cc1cccc(C=Nc2ccc3c4c(cccc24)CC3)c1O	none (no result: ROMK mod)
CCN(CC)CC(O)COc1ccccc1C(=O)CCc1ccccc1 (centres undefined)	none
COc1ccc(NS(=O)(=O)c2ccc(C)c(NC(=O)c3ccc(C)c(S(=O)(=O)N4CCOCC4)c3)c2)cc1	Diaphorase inh 50
CCOC(=O)c1ccc2c(c1)C1C=CCC1C(C(=O)O)N2 (centres undefined)	Diaphorase inh 62 (no result: ROMK mod)
O=C(/C=C/c1ccoc1)c1ccccc1O	none
CCOC(=O)c1ccc(NC(=O)c2ccc(C)c(S(=O)(=O)N3CCOCC3)c2)cc1	none
O=C1c2ccccc2C(=O)N1CN(C(=O)c1ccccc1)c1ccc(O)cc1	none
O=[N+]([O-])c1ccc2nc(-c3ccc(OC(F)F)cc3)cn2c1	none
O=C(O)Cc1c(C(=O)O)nnn1-c1ccc(Cl)cc1Cl	none
COc1ccc2c(C)cc(SCC(=O)Nc3nsc(-c4ccc(C)cc4)n3)nc2c1	none
Cc1ccc(NCc2ccc(O)c3ncccc23)cc1	Diaphorase inh 70 (no result: ROMK mod)
COc1ccc(/C=C/C(=O)NC(=S)NNC(=O)c2cccnc2)cc1	Diaphorase inh 75
COc1cccc(C2CC(c3ccccc3)=NN2S(=O)(=O)c2ccc(C)cc2)c1OC (centres undefined)	ROMK mod -8.1
COc1ccc(NC(=O)CSc2nc3c(c(-c4cccs4)c2C#N)CN(C)CC3)cc1OC	Diaphorase inh 57 (no result: ROMK mod)
Cc1cccc(C)c1NC(=O)CN1C(=O)NC(C)(CCc2ccccc2)C1=O (centres undefined)	none
CCOc1ccc(-n2c(=S)sc3c(=O)[nH]c(SCC(=O)N4CCC(C)CC4)nc32)cc1	Diaphorase inh 62
Cc1ccc(S(=O)(=O)NC(=O)CSc2nc3ccccc3s2)cc1	none
COc1ccc(CCNC(=O)CC2SC(=NCc3ccccc3)NC2=O)cc1 (centres undefined)	none

Screens from PubChem BioAssay.
